Measurements reported in ChEMBL document CHEMBL5058577, “EUbOPEN Chemogenomics Library 2 (Multiplex)” (2022).

Tested on: Fibroblast
Assay: Multiplex assay against human fibroblast
Assay type: toxicity, cell-based
Outline: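 On a CQ1 microscope at 37°C and 5% CO2, live cells were imaged after compound addition. They had been stained at seeding with Hoechst33342, BioTracker Green Microtubule Cytoskeleton Dye, MitoTracker Red and Annexin V Alexa Fluor 680. CellPathfinder machine-learning gating assigned cells to Hoechst high-intensity objects or normal cells, normal cells to healthy, pyknosed or fragmented nuclei, and pyknosed cells to mitotic or apoptotic. Tubulin, mitochondrial-mass and membrane-permeability phenotypes are per cents of healthy-nucleus cells.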

[1] = 12 h, 1 µM, compound concentration 1 uM, replicate 1
[2] = 12 h, 1 µM, compound concentration 1 uM, replicate 2
[3] = 12 h, 10 µM, compound concentration 10 uM, replicate 1
[4] = 12 h, 10 µM, compound concentration 10 uM, replicate 2
[5] = 24 h, 1 µM, compound concentration 1 uM, replicate 1
[6] = 24 h, 1 µM, compound concentration 1 uM, replicate 2
[7] = 24 h, 10 µM, compound concentration 10 uM, replicate 1
[8] = 24 h, 10 µM, compound concentration 10 uM, replicate 2
[9] = 48 h, 1 µM, compound concentration 1 uM, replicate 1
[10] = 48 h, 1 µM, compound concentration 1 uM, replicate 2
[11] = 48 h, 10 µM, compound concentration 10 uM, replicate 1
[12] = 48 h, 10 µM, compound concentration 10 uM, replicate 2

CN1CCN(c2cc(-c3ccccc3)nc(N)n2)CC1
Population Apoptotic (%) [1]: 47%
Population Fragmented Nuclei (%) [1]: 15%
Population Healthy Nuclei (%) [1]: 68%
Population Hoechst High Intensity Objects (%) [1]: 2%
Population Membrane Permeable-Phenotype (%) [1]: 1%
Population Mitochondria Different-Phenotype (%) [1]: 10%
Population Mitotic Cells (%) [1]: 52%
Population Normal (%) [1]: 97%
Population Pyknosed Nuclei (%) [1]: 15%
Population Tubulin-Different-Phenotype (%) [1]: 25%
Total Cell Count [1]: 135
Population Apoptotic (%) [2]: 37%
Population Fragmented Nuclei (%) [2]: 28%
Population Healthy Nuclei (%) [2]: 45%
Population Hoechst High Intensity Objects (%) [2]: 5%
Population Membrane Permeable-Phenotype (%) [2]: 11%
Population Mitochondria Different-Phenotype (%) [2]: 11%
Population Mitotic Cells (%) [2]: 62%
Population Normal (%) [2]: 94%
Population Pyknosed Nuclei (%) [2]: 26%
Population Tubulin-Different-Phenotype (%) [2]: 66%
Total Cell Count [2]: 97
Population Apoptotic (%) [3]: 48%
Population Fragmented Nuclei (%) [3]: 16%
Population Healthy Nuclei (%) [3]: 67%
Population Hoechst High Intensity Objects (%) [3]: 2%
Population Membrane Permeable-Phenotype (%) [3]: 0%
Population Mitochondria Different-Phenotype (%) [3]: 6%
Population Mitotic Cells (%) [3]: 51%
Population Normal (%) [3]: 97%
Population Pyknosed Nuclei (%) [3]: 15%
Population Tubulin-Different-Phenotype (%) [3]: 44%
Total Cell Count [3]: 216
Population Apoptotic (%) [4]: 36%
Population Fragmented Nuclei (%) [4]: 40%
Population Healthy Nuclei (%) [4]: 36%
Population Hoechst High Intensity Objects (%) [4]: 7%
Population Membrane Permeable-Phenotype (%) [4]: 10%
Population Mitochondria Different-Phenotype (%) [4]: 12%
Population Mitotic Cells (%) [4]: 64%
Population Normal (%) [4]: 92%
Population Pyknosed Nuclei (%) [4]: 22%
Population Tubulin-Different-Phenotype (%) [4]: 67%
Total Cell Count [4]: 118
Population Apoptotic (%) [5]: 75%
Population Fragmented Nuclei (%) [5]: 17%
Population Healthy Nuclei (%) [5]: 65%
Population Hoechst High Intensity Objects (%) [5]: 2%
Population Membrane Permeable-Phenotype (%) [5]: 1%
Population Mitochondria Different-Phenotype (%) [5]: 3%
Population Mitotic Cells (%) [5]: 25%
Population Normal (%) [5]: 97%
Population Pyknosed Nuclei (%) [5]: 16%
Population Tubulin-Different-Phenotype (%) [5]: 19%
Total Cell Count [5]: 145
Population Apoptotic (%) [6]: 47%
Population Fragmented Nuclei (%) [6]: 36%
Population Healthy Nuclei (%) [6]: 44%
Population Membrane Permeable-Phenotype (%) [6]: 8%
Population Mitochondria Different-Phenotype (%) [6]: 8%
Population Mitotic Cells (%) [6]: 52%
Population Pyknosed Nuclei (%) [6]: 18%
Population Tubulin-Different-Phenotype (%) [6]: 50%
Total Cell Count [6]: 106
Population Apoptotic (%) [7]: 41%
Population Fragmented Nuclei (%) [7]: 12%
Population Healthy Nuclei (%) [7]: 70%
Population Hoechst High Intensity Objects (%) [7]: 2%
Population Membrane Permeable-Phenotype (%) [7]: 1%
Population Mitochondria Different-Phenotype (%) [7]: 6%
Population Mitotic Cells (%) [7]: 58%
Population Normal (%) [7]: 97%
Population Pyknosed Nuclei (%) [7]: 17%
Population Tubulin-Different-Phenotype (%) [7]: 41%
Total Cell Count [7]: 213
Population Apoptotic (%) [8]: 29%
Population Fragmented Nuclei (%) [8]: 33%
Population Healthy Nuclei (%) [8]: 43%
Population Membrane Permeable-Phenotype (%) [8]: 4%
Population Mitotic Cells (%) [8]: 70%
Population Pyknosed Nuclei (%) [8]: 23%
Population Tubulin-Different-Phenotype (%) [8]: 64%
Total Cell Count [8]: 107
Population Apoptotic (%) [9]: 70%
Population Fragmented Nuclei (%) [9]: 22%
Population Healthy Nuclei (%) [9]: 62%
Population Hoechst High Intensity Objects (%) [9]: 2%
Population Membrane Permeable-Phenotype (%) [9]: 0%
Population Mitochondria Different-Phenotype (%) [9]: 2%
Population Mitotic Cells (%) [9]: 30%
Population Normal (%) [9]: 97%
Population Pyknosed Nuclei (%) [9]: 15%
Population Tubulin-Different-Phenotype (%) [9]: 20%
Total Cell Count [9]: 137
Population Apoptotic (%) [10]: 50%
Population Fragmented Nuclei (%) [10]: 36%
Population Healthy Nuclei (%) [10]: 49%
Population Hoechst High Intensity Objects (%) [10]: 3%
Population Membrane Permeable-Phenotype (%) [10]: 2%
Population Mitochondria Different-Phenotype (%) [10]: 6%
Population Mitotic Cells (%) [10]: 50%
Population Normal (%) [10]: 96%
Population Pyknosed Nuclei (%) [10]: 14%
Population Tubulin-Different-Phenotype (%) [10]: 54%
Total Cell Count [10]: 101
Population Apoptotic (%) [11]: 40%
Population Fragmented Nuclei (%) [11]: 26%
Population Healthy Nuclei (%) [11]: 58%
Population Hoechst High Intensity Objects (%) [11]: 3%
Population Membrane Permeable-Phenotype (%) [11]: 0%
Population Mitochondria Different-Phenotype (%) [11]: 0%
Population Mitotic Cells (%) [11]: 59%
Population Normal (%) [11]: 96%
Population Pyknosed Nuclei (%) [11]: 14%
Population Tubulin-Different-Phenotype (%) [11]: 31%
Total Cell Count [11]: 227
Population Apoptotic (%) [12]: 66%
Population Fragmented Nuclei (%) [12]: 50%
Population Healthy Nuclei (%) [12]: 39%
Population Membrane Permeable-Phenotype (%) [12]: 9%
Population Mitochondria Different-Phenotype (%) [12]: 9%
Population Mitotic Cells (%) [12]: 33%
Population Pyknosed Nuclei (%) [12]: 10%
Population Tubulin-Different-Phenotype (%) [12]: 60%
Total Cell Count [12]: 114
